Assay results taken from ChEMBL document CHEMBL5696442, “Discovery of type II inhibitors of TGFβ-activated kinase 1 (TAK1) and mitogen-activated protein kinase kinase kinase kinase 2 (MAP4K2)” (J Med Chem, 2015).
Calls of active or inactive are those of the source. The calls are words filed in the database; no cut-off is given here.

Legend:
GEN2.2 = assay: Inhibition of CL097 induced IKKalpha/beta phosphorylation level in human GEN2.2 cells at 1 uM preincubated with compound for 1 hr followed by CL097 stimulation and measured after 30 mins by Western blot analysis; format: functional, cell-based
[1] = target: T1, Mitogen-activated protein kinase kinase kinase 7 (Homo sapiens) (UniProt O43318); assay: Inhibition of TAK1 Lys2 labeling site in human Huh-7 cell lysate at 1 uM by KiNativ Profiling analysis relative to control; format: subcellular
T1 sequence (whole entry): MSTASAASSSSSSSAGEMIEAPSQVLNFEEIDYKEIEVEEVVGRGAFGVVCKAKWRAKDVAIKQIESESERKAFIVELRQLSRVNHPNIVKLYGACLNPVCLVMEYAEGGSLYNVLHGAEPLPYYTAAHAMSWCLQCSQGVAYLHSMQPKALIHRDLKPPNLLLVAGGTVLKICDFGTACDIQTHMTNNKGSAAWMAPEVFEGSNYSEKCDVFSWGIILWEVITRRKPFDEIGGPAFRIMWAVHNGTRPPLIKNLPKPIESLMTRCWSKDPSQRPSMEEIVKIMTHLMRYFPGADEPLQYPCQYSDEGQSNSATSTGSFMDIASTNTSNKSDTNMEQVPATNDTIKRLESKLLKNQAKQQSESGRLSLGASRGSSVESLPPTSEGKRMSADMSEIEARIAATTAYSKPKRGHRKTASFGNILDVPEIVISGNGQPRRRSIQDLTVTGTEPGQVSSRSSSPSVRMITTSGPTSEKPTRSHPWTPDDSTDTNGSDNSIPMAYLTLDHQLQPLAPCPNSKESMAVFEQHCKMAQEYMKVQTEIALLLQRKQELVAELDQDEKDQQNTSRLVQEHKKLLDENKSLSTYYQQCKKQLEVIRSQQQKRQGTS

[2] = target: Serine/threonine-protein kinase Nek7 (Homo sapiens) (UniProt Q8TDX7); assay: Inhibition of NEK7 ACT labeling site in human A-375 cells at 5 uM by KiNativ Profiling analysis relative to control; format: cell-based
Sequence of Serine/threonine-protein kinase Nek7 (Homo sapiens) (Q8TDX7 whole entry, looked up): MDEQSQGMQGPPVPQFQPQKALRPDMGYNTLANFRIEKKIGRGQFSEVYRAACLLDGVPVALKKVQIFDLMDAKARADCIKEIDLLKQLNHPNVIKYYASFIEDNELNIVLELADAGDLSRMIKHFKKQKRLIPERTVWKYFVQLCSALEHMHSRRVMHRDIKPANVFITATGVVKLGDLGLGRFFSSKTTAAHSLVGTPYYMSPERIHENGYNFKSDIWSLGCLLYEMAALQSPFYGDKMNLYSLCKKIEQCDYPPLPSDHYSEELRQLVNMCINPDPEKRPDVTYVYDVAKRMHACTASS

[3] = target: Serine/threonine-protein kinase WNK1 (Homo sapiens) (UniProt Q9H4A3); assay: Inhibition of Wnk1 ACT labeling site in human A-375 cells at 0.05 uM by KiNativ Profiling analysis relative to control; format: cell-based
Sequence of Serine/threonine-protein kinase WNK1 (Homo sapiens) (Q9H4A3 whole entry, looked up): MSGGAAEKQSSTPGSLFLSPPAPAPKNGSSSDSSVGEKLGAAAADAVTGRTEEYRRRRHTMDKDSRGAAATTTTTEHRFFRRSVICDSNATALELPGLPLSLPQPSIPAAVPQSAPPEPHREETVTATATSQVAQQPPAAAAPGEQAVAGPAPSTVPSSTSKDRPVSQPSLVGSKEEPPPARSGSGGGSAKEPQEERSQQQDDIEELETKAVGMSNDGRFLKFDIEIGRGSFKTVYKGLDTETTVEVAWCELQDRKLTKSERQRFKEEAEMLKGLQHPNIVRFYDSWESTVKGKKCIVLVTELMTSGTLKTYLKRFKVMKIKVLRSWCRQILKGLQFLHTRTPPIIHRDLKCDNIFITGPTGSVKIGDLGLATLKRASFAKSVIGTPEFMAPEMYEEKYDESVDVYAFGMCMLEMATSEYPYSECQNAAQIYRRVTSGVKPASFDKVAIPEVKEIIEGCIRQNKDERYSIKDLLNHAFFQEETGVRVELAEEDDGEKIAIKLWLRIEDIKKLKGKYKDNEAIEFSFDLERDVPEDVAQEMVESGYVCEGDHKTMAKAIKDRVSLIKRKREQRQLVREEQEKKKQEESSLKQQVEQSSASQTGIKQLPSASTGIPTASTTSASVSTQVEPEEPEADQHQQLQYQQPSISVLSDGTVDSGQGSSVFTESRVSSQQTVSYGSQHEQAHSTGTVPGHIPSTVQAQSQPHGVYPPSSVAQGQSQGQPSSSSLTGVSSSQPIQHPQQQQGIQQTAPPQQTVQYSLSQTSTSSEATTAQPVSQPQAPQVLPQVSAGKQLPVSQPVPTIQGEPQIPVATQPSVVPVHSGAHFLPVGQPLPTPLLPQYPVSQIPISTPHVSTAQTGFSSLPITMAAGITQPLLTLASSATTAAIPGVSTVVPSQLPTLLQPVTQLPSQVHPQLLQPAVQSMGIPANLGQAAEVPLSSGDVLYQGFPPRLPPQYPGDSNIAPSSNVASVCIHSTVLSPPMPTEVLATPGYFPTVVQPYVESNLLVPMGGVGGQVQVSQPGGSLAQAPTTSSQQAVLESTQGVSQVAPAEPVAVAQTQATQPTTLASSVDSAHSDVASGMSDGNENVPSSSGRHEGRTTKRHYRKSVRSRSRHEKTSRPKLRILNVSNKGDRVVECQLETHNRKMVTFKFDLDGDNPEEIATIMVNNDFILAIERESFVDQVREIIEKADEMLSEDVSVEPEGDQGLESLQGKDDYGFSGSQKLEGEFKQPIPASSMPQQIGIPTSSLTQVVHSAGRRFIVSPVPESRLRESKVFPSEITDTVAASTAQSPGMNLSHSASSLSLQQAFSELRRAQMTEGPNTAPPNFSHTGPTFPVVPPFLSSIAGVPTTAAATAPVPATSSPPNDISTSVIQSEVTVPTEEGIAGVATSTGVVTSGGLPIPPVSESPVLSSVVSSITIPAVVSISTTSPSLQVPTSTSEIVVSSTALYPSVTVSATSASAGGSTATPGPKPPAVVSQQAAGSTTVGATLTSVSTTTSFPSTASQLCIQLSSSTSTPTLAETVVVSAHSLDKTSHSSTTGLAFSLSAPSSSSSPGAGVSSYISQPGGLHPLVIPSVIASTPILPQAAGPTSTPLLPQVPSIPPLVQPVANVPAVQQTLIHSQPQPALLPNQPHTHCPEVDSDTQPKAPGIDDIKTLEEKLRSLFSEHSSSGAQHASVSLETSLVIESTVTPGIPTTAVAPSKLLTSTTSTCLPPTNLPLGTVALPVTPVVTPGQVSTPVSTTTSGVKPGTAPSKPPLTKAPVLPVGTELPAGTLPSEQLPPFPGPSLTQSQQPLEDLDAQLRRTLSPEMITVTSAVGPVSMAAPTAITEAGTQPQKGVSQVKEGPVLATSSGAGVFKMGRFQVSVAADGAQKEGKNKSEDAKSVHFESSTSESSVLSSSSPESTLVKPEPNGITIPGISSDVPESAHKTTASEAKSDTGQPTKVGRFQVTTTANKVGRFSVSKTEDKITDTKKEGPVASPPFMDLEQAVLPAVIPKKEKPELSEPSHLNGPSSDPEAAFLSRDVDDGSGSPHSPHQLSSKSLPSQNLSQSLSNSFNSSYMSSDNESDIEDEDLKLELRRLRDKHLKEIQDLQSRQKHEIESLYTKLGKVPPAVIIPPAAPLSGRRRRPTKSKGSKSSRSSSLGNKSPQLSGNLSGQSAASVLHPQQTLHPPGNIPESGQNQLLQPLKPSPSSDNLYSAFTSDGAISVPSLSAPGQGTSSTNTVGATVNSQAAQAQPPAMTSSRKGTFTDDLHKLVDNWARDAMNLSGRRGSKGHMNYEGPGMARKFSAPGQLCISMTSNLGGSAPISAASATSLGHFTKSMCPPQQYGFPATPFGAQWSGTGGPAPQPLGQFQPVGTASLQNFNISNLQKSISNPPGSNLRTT

[4] = target: Cyclin-dependent kinase 2 (Homo sapiens) (UniProt P24941); assay: Inhibition of CDK2 Lys1 labeling site in human A-375 cells at 5 uM by KiNativ Profiling analysis relative to control; format: cell-based
Summary of the method: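 Intact A375 melanoma cells were treated with compound at 5 or 0.5 μM, then lysed. Lysate kinases were labeled with a lysine-reactive ATP or ADP-biotin probe (KiNativ). Inhibition is read as protection of each kinase labeling site from probe labeling.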

[5] = target: Ribosomal protein S6 kinase alpha-1 (Homo sapiens) (UniProt Q15418); assay: Inhibition of RSK1 Protein Kinase Domain in human A-375 cells at 0.05 uM by KiNativ Profiling analysis relative to control; format: cell-based
Sequence of Ribosomal protein S6 kinase alpha-1 (Homo sapiens) (Q15418 whole entry, the tested form may be a part): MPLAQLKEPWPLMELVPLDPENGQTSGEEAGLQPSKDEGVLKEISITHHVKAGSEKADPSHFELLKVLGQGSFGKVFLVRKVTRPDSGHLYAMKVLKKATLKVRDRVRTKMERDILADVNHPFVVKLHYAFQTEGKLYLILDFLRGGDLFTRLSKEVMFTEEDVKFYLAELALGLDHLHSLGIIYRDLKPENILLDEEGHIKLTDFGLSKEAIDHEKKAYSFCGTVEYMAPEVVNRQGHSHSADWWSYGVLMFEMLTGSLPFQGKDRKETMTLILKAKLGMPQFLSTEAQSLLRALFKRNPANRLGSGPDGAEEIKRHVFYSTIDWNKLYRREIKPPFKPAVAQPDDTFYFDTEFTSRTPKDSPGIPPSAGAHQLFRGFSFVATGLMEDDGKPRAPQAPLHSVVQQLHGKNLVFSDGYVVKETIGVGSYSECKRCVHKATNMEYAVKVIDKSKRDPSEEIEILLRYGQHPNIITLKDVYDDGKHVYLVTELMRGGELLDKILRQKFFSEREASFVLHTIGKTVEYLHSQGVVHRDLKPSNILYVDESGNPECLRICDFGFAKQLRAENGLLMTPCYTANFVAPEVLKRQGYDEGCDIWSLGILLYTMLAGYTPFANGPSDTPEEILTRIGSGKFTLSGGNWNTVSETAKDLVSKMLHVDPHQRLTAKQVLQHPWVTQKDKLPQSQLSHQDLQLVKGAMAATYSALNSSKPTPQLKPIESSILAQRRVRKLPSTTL

[6] = target: T2, Mitogen-activated protein kinase 12 (Homo sapiens) (UniProt P53778); assay: Inhibition of p38 gamma Lys2 labeling site in human A-375 cells at 5 uM by KiNativ Profiling analysis relative to control; format: cell-based
T2 sequence (whole entry): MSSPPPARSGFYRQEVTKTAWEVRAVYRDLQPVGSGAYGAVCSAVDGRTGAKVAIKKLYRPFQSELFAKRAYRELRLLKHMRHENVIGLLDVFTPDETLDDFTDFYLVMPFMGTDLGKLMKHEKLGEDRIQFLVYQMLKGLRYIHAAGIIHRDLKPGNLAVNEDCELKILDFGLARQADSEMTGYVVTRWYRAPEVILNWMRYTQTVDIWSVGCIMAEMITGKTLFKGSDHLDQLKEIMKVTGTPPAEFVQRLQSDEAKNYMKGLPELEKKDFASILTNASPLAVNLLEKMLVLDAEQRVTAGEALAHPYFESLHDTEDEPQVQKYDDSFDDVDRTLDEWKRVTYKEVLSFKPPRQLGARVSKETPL

[7] = Cmax in Swiss albino mouse at 10 mg/kg, po measured upto 24 hrs by LC/MS/MS analysis; format: ADME, organism-based; details: in vivo
[8] = target: T3, Serine/threonine-protein kinase Chk1 (Homo sapiens) (UniProt O14757); assay: Inhibition of CHK1 Lys2 labeling site harbouring DIKPENLLLDER in human A-375 cells at 5 uM by KiNativ Profiling analysis relative to control; format: cell-based
T3 sequence (whole entry): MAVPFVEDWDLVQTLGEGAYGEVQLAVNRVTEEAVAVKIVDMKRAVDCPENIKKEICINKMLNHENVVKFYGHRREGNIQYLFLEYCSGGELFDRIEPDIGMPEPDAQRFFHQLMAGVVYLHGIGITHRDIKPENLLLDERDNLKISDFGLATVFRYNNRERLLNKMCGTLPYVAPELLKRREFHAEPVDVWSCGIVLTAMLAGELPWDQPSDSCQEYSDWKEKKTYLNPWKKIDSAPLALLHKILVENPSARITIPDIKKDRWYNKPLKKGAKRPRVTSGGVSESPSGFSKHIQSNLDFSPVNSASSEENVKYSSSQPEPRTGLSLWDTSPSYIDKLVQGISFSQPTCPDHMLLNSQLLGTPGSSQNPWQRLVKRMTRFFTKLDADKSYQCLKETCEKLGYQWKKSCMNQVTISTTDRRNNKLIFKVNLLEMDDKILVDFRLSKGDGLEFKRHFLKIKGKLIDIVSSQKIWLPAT
Summary of the method: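 Live A375 melanoma cells were treated with compound at 5 or 0.5 μM. The cells were then lysed, and the lysates were labeled with a lysine-reactive ATP or ADP-biotin acyl probe (KiNativ). Inhibition is the compound's protection of each kinase labeling-site peptide from probe labeling, relative to untreated control.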

[9] = target: Mitogen-activated protein kinase 7 (Homo sapiens) (UniProt Q13164); assay: Inhibition of Erk5 Lys2 labeling site in human A-375 cells at 5 uM by KiNativ Profiling analysis relative to control; format: cell-based
Summary of the method: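 Live A375 melanoma cells were treated with compound at 0.5 or 5 μM, then lysed. Lysates were labeled with a lysine-reactive ATP or ADP-biotin probe. The read-out was protection of each kinase probe-labeling site from labeling, relative to control.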

[10] = target: Tyrosine-protein kinase JAK1 (Homo sapiens) (UniProt P23458); assay: Inhibition of JAK1 domain2 Lys1 labeling site in human A-375 cells at 5 uM by KiNativ Profiling analysis relative to control; format: cell-based
Sequence of Tyrosine-protein kinase JAK1 (Homo sapiens) (P23458 whole entry, the tested form may be a part): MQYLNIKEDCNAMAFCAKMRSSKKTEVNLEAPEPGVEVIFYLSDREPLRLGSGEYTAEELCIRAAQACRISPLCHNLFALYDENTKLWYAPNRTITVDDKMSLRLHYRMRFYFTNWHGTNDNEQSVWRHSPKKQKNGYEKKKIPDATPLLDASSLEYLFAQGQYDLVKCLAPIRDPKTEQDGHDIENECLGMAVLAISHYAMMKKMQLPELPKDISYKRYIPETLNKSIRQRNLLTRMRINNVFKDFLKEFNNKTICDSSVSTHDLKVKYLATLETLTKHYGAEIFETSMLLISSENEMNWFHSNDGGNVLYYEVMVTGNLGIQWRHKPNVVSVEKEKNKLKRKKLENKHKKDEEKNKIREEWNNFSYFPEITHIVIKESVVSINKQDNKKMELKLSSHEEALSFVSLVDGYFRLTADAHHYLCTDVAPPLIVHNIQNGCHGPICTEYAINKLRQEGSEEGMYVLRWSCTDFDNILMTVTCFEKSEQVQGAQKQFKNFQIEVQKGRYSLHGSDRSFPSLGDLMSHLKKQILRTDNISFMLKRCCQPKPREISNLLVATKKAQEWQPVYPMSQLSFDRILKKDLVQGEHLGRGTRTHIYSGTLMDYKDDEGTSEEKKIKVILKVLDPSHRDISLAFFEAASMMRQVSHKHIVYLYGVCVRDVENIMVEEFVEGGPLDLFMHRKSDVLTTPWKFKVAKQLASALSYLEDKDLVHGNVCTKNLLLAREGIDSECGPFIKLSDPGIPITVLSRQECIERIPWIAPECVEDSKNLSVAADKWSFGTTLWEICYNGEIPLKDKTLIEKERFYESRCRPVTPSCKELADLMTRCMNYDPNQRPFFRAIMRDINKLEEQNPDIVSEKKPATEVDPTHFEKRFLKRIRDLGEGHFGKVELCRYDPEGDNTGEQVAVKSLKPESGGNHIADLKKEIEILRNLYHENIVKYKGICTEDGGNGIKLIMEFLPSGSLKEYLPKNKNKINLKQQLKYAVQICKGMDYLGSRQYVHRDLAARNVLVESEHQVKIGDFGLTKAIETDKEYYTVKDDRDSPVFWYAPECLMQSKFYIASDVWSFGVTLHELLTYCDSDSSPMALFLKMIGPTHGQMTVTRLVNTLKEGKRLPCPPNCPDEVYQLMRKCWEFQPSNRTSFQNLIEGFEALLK

[11] = target: Cyclin-dependent kinase 2 (Homo sapiens) (UniProt P24941); assay: Inhibition of CDK2 Lys2 labeling site in human A-375 cells at 0.05 uM by KiNativ Profiling analysis relative to control; format: cell-based

SMILES	inhibition (GEN2.2)	inhibition [1]	inhibition [2]	inhibition [3]	inhibition [4]	inhibition [5]	inhibition [6]	Cmax [7]	inhibition [8]	inhibition [9]	inhibition [10]	inhibition [11]
CNc1cc(Oc2cc(C(=O)Nc3cc(-n4cnc(C)c4)cc(C(F)(F)F)c3)ccc2C)ncn1	inactive	29.3%										
CNc1cc(Oc2cc(C(=O)Nc3cc(N4CCN(C)CC4)cc(C(F)(F)F)c3)ccc2C)ncn1		7%										
CCN1CCN(Cc2ccc(NC(=O)c3ccc(C)c(Oc4ccnc5[nH]ccc45)c3)cc2C(F)(F)F)CC1	Active		-3.5%	10.3%	37.3%	-4.7%	> 94%	316 ng/mL	40.1%	7.8%	97.6%	16.2%
CCN1CCN(Cc2ccc(NC(=O)c3ccc(C)c(/C=C/c4cnc5[nH]ccc5c4OC)c3)cc2C(F)(F)F)CC1			-6.2%	10.1%	17.6%	1.4%	52.7%	163 ng/mL	-4.8%	8.7%	73.4%	13.3%
